Measurements published in ChEMBL document CHEMBL1133115, “Synthesis, biological evaluation, and conformational analysis of A-ring diastereomers of 2-methyl-1,25-dihydroxyvitamin D(3) and their 20-epimers: unique activity profiles depending on the stereochemistry of the A-ring and at C-20” (2000).
“And” between values parts separate entries of the source, which are not always exact repeats. Equal values may be shown once.

Legend:
[1] = test system: HL-60; assay: Differentiation inducing effect on HL-60 cells; type: functional, Homo sapiens
Outline: (§1)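 Line 1 is binding to bovine thymus vitamin D receptor. Lines 3 and 6 are differentiation induction in HL-60 cells.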

[2] = species on record: Rattus norvegicus; assay: Bone calcium-mobilizing (BCM) activity at 260 pmol/day *7day in vitamin D deficient rats on a low-calcium diet ([…]); type: functional
Outline: (§2)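 Vitamin D-deficient rats on a low-calcium diet were given the analogue intraperitoneally once daily for 7 consecutive days during the last week, in propylene glycol/ethanol (95:5). Controls received vehicle only. Serum calcium (mg/100 mL) was measured 24 h after the last dose, with 5-6 rats/group. Results are mean ± SEM, compared with control by Student's t-test.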

[3] = species on record: Rattus norvegicus; assay: evaluated for increasing effect of serum calcium level in normal rats(Ca); type: functional
Outline: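 Normal male Sprague-Dawley rats were used to measure elevation of serum calcium level. Potency is expressed relative to 1α,25-dihydroxyvitamin D3, which is set at 100.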

[4] = species on record: Rattus norvegicus; assay: Bone calcium-mobilizing (BCM) activity at 500 pmol/day/7days in vitamin D deficient rats on a low calcium diet (0.02% Ca); type: functional; outline: as §2
[5] = test system: HL-60; assay: evaluated for differentiation inducing effect on HL-60 cells, relative potency with respect to 1-alpha, 25-Dihydroxyvitamin D3; type: functional, Homo sapiens; outline: as §1
[6] = test system: Vitamin D-binding protein (Bos taurus); assay: Binding affinity for calf serum vitamin D-binding protein
[7] = target: T1, Vitamin D3 receptor (Bos taurus) (UniProt Q28037); assay: Binding affinity for bovine thymus vitamin D3 receptor; outline: as §1
T1 sequence (whole entry): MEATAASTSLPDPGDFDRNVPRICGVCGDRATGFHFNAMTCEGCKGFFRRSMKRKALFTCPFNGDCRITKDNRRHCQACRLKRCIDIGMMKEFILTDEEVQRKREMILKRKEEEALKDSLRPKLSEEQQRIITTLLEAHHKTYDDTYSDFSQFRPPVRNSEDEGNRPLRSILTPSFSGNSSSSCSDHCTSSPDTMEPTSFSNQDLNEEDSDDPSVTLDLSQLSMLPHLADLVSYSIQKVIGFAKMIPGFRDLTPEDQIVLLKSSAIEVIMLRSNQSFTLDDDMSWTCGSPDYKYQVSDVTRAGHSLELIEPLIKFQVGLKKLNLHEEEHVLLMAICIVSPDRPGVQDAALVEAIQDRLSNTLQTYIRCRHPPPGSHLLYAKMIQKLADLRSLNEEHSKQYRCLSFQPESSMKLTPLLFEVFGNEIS

[8] = species on record: Rattus norvegicus; assay: Bone Calcium-Mobilizing (BCM) activity (260 pmol/day/7 days) in Vitamin D-Deficient Rats on a Low-Calcium Diet; type: functional; outline: as §2
[9] = species on record: Rattus norvegicus; assay: Bone Calcium-Mobilizing (BCM) activity (260 pmol/day/7 days) in Vitamin D-Deficient Rats on a Low-Calcium Diet (0.02% Ca diet); type: functional; outline: as §2

Row | Structure (SMILES) | Relative potency [1] | BCM serum Ca [2] [mg 100ml-1] | Relative potency [3] | BCM serum Ca [4] [mg 100ml-1] | other results
1 | C=C1/C(=C\C=C2/CCC[C@]3(C)[C@@H]([C@H](C)CCCC(C)(C)O)CC[C@@H]23)C[C@@H](O)[C@H](C)[C@@H]1O (stereo in doubt; form 1) | 200 | <6 | 400 |  | 
2 | C=C1/C(=C\C=C2/CCC[C@]3(C)[C@@H]([C@H](C)CCCC(C)(C)O)CC[C@@H]23)C[C@@H](O)[C@@H](C)[C@@H]1O (stereo in doubt; form 1) | 2600 | 4.6 | 115 | 4.4 | 
3 | C=C1/C(=C\C=C2/CCC[C@]3(C)[C@@H]([C@@H](C)CCCC(C)(C)O)CC[C@@H]23)C[C@H](O)[C@@H](C)[C@H]1O (stereo in doubt; form 1) [listing 1 of 2 here] | 190 | 4.4 | 19 | 4.4 | 
4 | C=C1/C(=C\C=C2/CCC[C@]3(C)[C@@H]([C@@H](C)CCCC(C)(C)O)CC[C@@H]23)C[C@H](O)[C@@H](C)[C@@H]1O (stereo in doubt; form 1) [listing 1 of 2 here] | 6 | 4.4 |  | 4.3 | 
5 | C=C1/C(=C\C=C2/CCC[C@]3(C)[C@@H]([C@H](C)CCCC(C)(C)O)CC[C@@H]23)C[C@@H](O)[C@H](C)[C@H]1O (stereo in doubt; form 1) | 3 | 4.8 |  | 4.7 | 
6 | C=C1/C(=C\C=C2/CCC[C@]3(C)[C@@H]([C@H](C)CCCC(C)(C)O)CC[C@@H]23)C[C@H](O)[C@H](C)[C@@H]1O (stereo in doubt; form 1) |  | 4.2 |  | 4.1 | 
7 | C=C1/C(=C\C=C2/CCC[C@]3(C)[C@@H]([C@H](C)CCCC(C)(C)O)CC[C@@H]23)C[C@H](O)[C@H](C)[C@H]1O (stereo in doubt; form 1) | 1 | 4.3 |  | 4.4 | 
8 | C=C1/C(=C\C=C2/CCC[C@]3(C)[C@@H]([C@H](C)CCCC(C)(C)O)CC[C@@H]23)C[C@@H](O)[C@@H](C)[C@H]1O (stereo in doubt; form 1) |  | 4.9 |  | 5 | Relative potency [5]: 1
9 | C=C1/C(=C\C=C2/CCC[C@]3(C)[C@@H]([C@@H](C)CCCC(C)(C)O)CC[C@@H]23)C[C@H](O)[C@@H](C)[C@@H]1O (stereo in doubt; form 1) [listing 2 of 2 here] |  |  |  |  | Relative potency [6]: < 0.3; Relative potency [7]: < 0.1
10 | C=C1/C(=C\C=C2/CCC[C@]3(C)[C@@H]([C@@H](C)CCCC(C)(C)O)CC[C@@H]23)C[C@H](O)[C@@H](C)[C@H]1O (stereo in doubt; form 1) [listing 2 of 2 here] |  |  |  |  | Relative potency [6]: < 0.3; Relative potency [7]: 7
11 | C=C1/C(=C\C=C2/CCC[C@]3(C)[C@@H]([C@H](C)CCCC(C)(C)O)CC[C@@H]23)C[C@@H](O)[C@H](C)[C@@H]1O (stereo in doubt; form 2) | 59000 | <5.8 | 655 | <7.8 | 
12 | C=C1/C(=C\C=C2/CCC[C@]3(C)[C@@H]([C@H](C)CCCC(C)(C)O)CC[C@@H]23)C[C@@H](O)[C@@H](C)[C@@H]1O (stereo in doubt; form 2) | 10 | 4.1 | 2 | <5 | 
13 | C=C1/C(=C\C=C2/CCC[C@]3(C)[C@@H]([C@@H](C)CCCC(C)(C)O)CC[C@@H]23)C[C@H](O)[C@@H](C)[C@H]1O (stereo in doubt; form 2) [listing 1 of 2 here] | 3 | 4.1 |  | 3.8 | 
14 | C=C1/C(=C\C=C2/CCC[C@]3(C)[C@@H]([C@@H](C)CCCC(C)(C)O)CC[C@@H]23)C[C@H](O)[C@@H](C)[C@@H]1O (stereo in doubt; form 2) [listing 1 of 2 here] | 1.5 | <5.2 |  | <5.4 | 
15 | C=C1/C(=C\C=C2/CCC[C@]3(C)[C@@H]([C@H](C)CCCC(C)(C)O)CC[C@@H]23)C[C@@H](O)[C@H](C)[C@H]1O (stereo in doubt; form 2) | 1 | 4.4 |  | 4.3 | 
16 | C=C1/C(=C\C=C2/CCC[C@]3(C)[C@@H]([C@H](C)CCCC(C)(C)O)CC[C@@H]23)C[C@H](O)[C@H](C)[C@@H]1O (stereo in doubt; form 2) | 730 | <4.6 | 144 | 4.6 | 
17 | C=C1/C(=C\C=C2/CCC[C@]3(C)[C@@H]([C@H](C)CCCC(C)(C)O)CC[C@@H]23)C[C@H](O)[C@H](C)[C@H]1O (stereo in doubt; form 2) | 0.5 | 3.9 |  | 3.9 | 
18 | C=C1/C(=C\C=C2/CCC[C@]3(C)[C@@H]([C@H](C)CCCC(C)(C)O)CC[C@@H]23)C[C@@H](O)[C@@H](C)[C@H]1O (stereo in doubt; form 2) | 1.5 | <5 |  | <4.9 | 
19 | C=C1/C(=C\C=C2/CCC[C@]3(C)[C@@H]([C@@H](C)CCCC(C)(C)O)CC[C@@H]23)C[C@H](O)[C@@H](C)[C@@H]1O (stereo in doubt; form 2) [listing 2 of 2 here] |  |  |  |  | Relative potency [6]: 21; Relative potency [7]: 0.3
20 | C=C1/C(=C\C=C2/CCC[C@]3(C)[C@@H]([C@@H](C)CCCC(C)(C)O)CC[C@@H]23)C[C@H](O)[C@@H](C)[C@H]1O (stereo in doubt; form 2) [listing 2 of 2 here] |  |  |  |  | Relative potency [6]: 1300; Relative potency [7]: 0.8
21 | C=C1/C(=C\C=C2/CCC[C@]3(C)[C@@H]([C@H](C)CCCC(C)(C)O)CC[C@@H]23)C[C@@H](O)C[C@@H]1O [CALCITRIOL] | 100 | <5.5 | 100 |  | BCM serum Ca [8]: <5.5 mg 100ml-1 and <5.4 mg 100ml-1 and <6 mg 100ml-1 and <6.1 mg 100ml-1; BCM serum Ca [9]: 6.8 mg 100ml-1; Relative potency [7]: 100
